In ChEMBL document CHEMBL1139866, “Synthesis and antimalarial property of orally active phenoxazinium salts” (J Med Chem, 2007):
Values joined by “and” are separate entries in the source; they are usually repeats but may differ in a detail not shown here. Identical values can stand only once.

Tests used:
Plasmodium berghei [1] = experiment: Antimalarial activity against Plasmodium berghei NK65 infected ICR mice (Mus musculus) as reduced parasitaemia at 5 mg/kg intraperitoneal dose on day 4; format: functional; set-up: scale not given: the % may be the effect or the level left
How it was run: (§1)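 Peters' four-day suppressive test with P. berghei NK-65 (drug-sensitive) in groups of five ICR mice, dosed intraperitoneally once daily for 4 days. Parasitemia on day 4 is compared with untreated infected controls to give % suppression. Survival is followed after treatment as mean survival days, observed up to day 30.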

Mus musculus [2] = experiment: Effect on survival of Plasmodium berghei NK65 infected ICR mice (Mus musculus) assessed as mean survival days at 5 mg/kg, intraperitoneal after 4 days; format: functional
How it was run: (§2)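 Peters' four-day suppressive test in groups of five ICR mice infected with drug-sensitive P. berghei NK-65. Compound given ip once daily for 4 days. Day-4 parasitemia compared with untreated controls to give % suppression. Mice observed after the end of treatment to record mean survival days and the number alive on day 30.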

Plasmodium falciparum = experiment: Antimalarial activity against chloroquine-resistant Plasmodium falciparum K1 after 48 hrs; format: functional, organism-based
[3] = Ratio of EC50 for rat L6 cells to EC50 for Plasmodium falciparum K1; format: functional
How it was run: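 Selectivity index is the EC50 against rat skeletal myoblast L-6 cells divided by the in vitro EC50 against chloroquine-resistant P. falciparum K1, which was assayed by the Desjardins method.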

Mus musculus [4] = experiment: Effect on survival of Plasmodium berghei NK65 infected ICR mice (Mus musculus) assessed as mean survival days at 10 mg/kg, intraperitoneal after 4 days; format: functional; how it was run: as §2
Plasmodium berghei [5] = experiment: Antimalarial activity against Plasmodium berghei NK65 infected ICR mice (Mus musculus) as reduced parasitaemia after 2.5 mg/kg intraperitoneal dose on day 4; format: functional; set-up: scale not given: the % may be the effect or the level left; how it was run: as §1
Mus musculus [6] = experiment: Survival of Plasmodium berghei NK65 infected ICR mice (Mus musculus) at 20 mg/kg, intraperitoneal after 4 days; format: functional; how it was run: as §2
Plasmodium berghei [7] = experiment: Antimalarial activity against Plasmodium berghei NK65 infected ICR mice (Mus musculus) as reduced parasitaemia after 20 mg/kg intraperitoneal dose on day 4; format: functional; set-up: scale not given: the % may be the effect or the level left; how it was run: as §1
Mus musculus [8] = experiment: Effect on survival of Plasmodium berghei NK65 infected ICR mice (Mus musculus) assessed as mean survival days at 2.5 mg/kg, intraperitoneal after 4 days; format: functional; how it was run: as §2
Mus musculus [9] = experiment: Effect on survival of Plasmodium berghei NK65 infected ICR mice (Mus musculus) assessed as mean survival days at 20 mg/kg, intraperitoneal after 4 days; format: functional; how it was run: as §2
Plasmodium berghei [10] = experiment: Antimalarial activity against Plasmodium berghei NK65 infected ICR mice (Mus musculus) as reduced parasitaemia on 10 mg/kg intraperitoneal dose on day 4; set-up: scale not given: the % may be the effect or the level left
Plasmodium berghei [11] = experiment: Antimalarial activity against Plasmodium berghei NK65 infected ICR mice (Mus musculus) as reduced parasitaemia after 12 doses of 15 mg/kg/8hrs; format: functional; set-up: scale not given: the % may be the effect or the level left
How it was run: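 Oral four-day suppressive test against P. berghei NK-65 in five ICR mice, using short-span dosing every 8 h for 12 doses in total. % parasitemia suppression on day 4 is calculated against untreated infected controls, and mean survival days and mice alive on day 30 are recorded.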

Rattus norvegicus [12] = experiment: AUC (0-480 mins) in Wistar rat at 10 mg/kg, iv; format: ADME, organism-based, Plasma; set-up: time < 8 hr, dose 10 mg/kg, route intravenous; settings: in vivo, 8 h
How it was run: (§3)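 Preliminary pharmacokinetics in Wistar rats given 10 mg kg^-1 as a saline solution, either intravenously or orally. Values are the average of three animals. Half-life is determined for each route, and oral bioavailability is obtained by comparing the oral and intravenous routes.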

Rattus norvegicus [13] = experiment: AUC (0-480 mins) in Wistar rat at 10 mg/kg, po; format: ADME, organism-based, Plasma; set-up: time < 8 hr, dose 10 mg/kg, route oral; settings: in vivo, 8 h; how it was run: as §3
[14] = Half life in Wistar rat at 10 mg/kg, iv; format: ADME, organism-based; set-up: dose 10 mg/kg, route intravenous; settings: in vivo; how it was run: as §3
[15] = Half life in Wistar rat at 10 mg/kg, po; format: ADME, organism-based; set-up: dose 10 mg/kg, route oral; settings: in vivo; how it was run: as §3
[16] = Oral bioavailability in Wistar rat at 10 mg/kg, po; format: ADME, organism-based; settings: in vivo; how it was run: as §3
Mus musculus [17] = experiment: Effect on survival of Plasmodium berghei NK65 infected ICR mice (Mus musculus) assessed as mean survival days at 25 mg/kg/day, oral after 4 days
Mus musculus [18] = experiment: Effect on survival of Plasmodium berghei NK65 infected ICR mice (Mus musculus) assessed as mean survival days at 50 mg/kg/day, oral after 4 days
Mus musculus [19] = experiment: Effect on survival of Plasmodium berghei NK65 infected ICR mice (Mus musculus) assessed as mean survival days at 90 mg/kg/day, oral after 4 days
Mus musculus [20] = experiment: Effect on survival of Plasmodium berghei NK65 infected ICR mice (Mus musculus) assessed as mean survival days at 12 times of 30 mg/kg/8hrs, oral
Mus musculus [21] = experiment: Effect on survival of Plasmodium berghei NK65 infected ICR mice (Mus musculus) assessed as mean survival days at 12 times of 15 mg/kg/8hrs, oral
Mus musculus [22] = experiment: Effect on survival of Plasmodium berghei NK65 infected ICR mice (Mus musculus) assessed as mean survival days at 100 mg/kg/day, oral after 1 day
Mus musculus [23] = experiment: Effect on survival of Plasmodium berghei NK65 infected ICR mice (Mus musculus) assessed as mean survival days at 100 mg/kg/day, oral after 4 days
Plasmodium berghei [24] = experiment: Antimalarial activity against Plasmodium berghei NK65 infected ICR mice (Mus musculus) as reduced parasitaemia after 12 oral doses of 30 mg/kg/8hrs; set-up: scale not given: the % may be the effect or the level left
Plasmodium berghei [25] = experiment: Antimalarial activity against Plasmodium berghei NK65 infected ICR mice (Mus musculus) as reduced parasitaemia on 25 mg/kg/day oral dose after 4 days; set-up: scale not given: the % may be the effect or the level left
Plasmodium berghei [26] = experiment: Antimalarial activity against Plasmodium berghei NK65 infected ICR mice (Mus musculus) as reduced parasitaemia at 50 mg/kg/day oral dose after 4 days; set-up: scale not given: the % may be the effect or the level left
Plasmodium berghei [27] = experiment: Antimalarial activity against Plasmodium berghei NK65 infected ICR mice (Mus musculus) as reduced parasitaemia at 90 mg/kg/day oral dose after 4 days; set-up: scale not given: the % may be the effect or the level left
Plasmodium berghei [28] = experiment: Antimalarial activity against Plasmodium berghei NK65 infected ICR mice (Mus musculus) as reduced parasitaemia at 100 mg/kg/day oral dose after 4 days; set-up: scale not given: the % may be the effect or the level left
Plasmodium berghei [29] = experiment: Antimalarial activity against Plasmodium berghei NK65 infected ICR mice (Mus musculus) as reduced parasitaemia on day 4 after 1 day at 100 mg/kg/day oral dose; set-up: scale not given: the % may be the effect or the level left
Plasmodium berghei [30] = experiment: Antimalarial activity against Plasmodium berghei NK65 infected ICR mice (Mus musculus) as reduced parasitaemia at 30 mg/kg intraperitoneal dose on day 4; format: functional; set-up: scale not given: the % may be the effect or the level left; how it was run: as §2
Mus musculus [31] = experiment: Effect on survival of Plasmodium berghei NK65 infected ICR mice (Mus musculus) assessed as mean survival days at 30 mg/kg, intraperitoneal after 4 days; format: functional; how it was run: as §2
[32] = Plasmodium falciparum, K1, 48 h

**Q.** What does the source list for `CCN(C)c1ccc2nc3ccc(=[N+](C)C)cc-3oc2c1.[O-][Cl+3]([O-])([O-])[O-]`?
**A.** Activity (Plasmodium berghei [1]): 71.7%; Mean survival days (Mus musculus [2]): 6.7 days

**Q.** Which EC50 (Plasmodium falciparum; [32]) does the source give for `CN(C)c1ccc2nc3ccc(=[N+](C)C)cc-3oc2c1.[Cl-].[Cl][Zn][Cl]` here?
**A.** 12.6 nM

**Q.** And the Activity (Plasmodium berghei [1])?
**A.** 17.1%

**Q.** What about the Ratio [3] of the same compound?
**A.** 700

**Q.** What about the Mean survival days (Mus musculus [2]) of the same compound?
**A.** 5.6 days

**Q.** What does the source list for `CCN(CC)c1ccc2nc3ccc(=[N+](C)C)cc-3oc2c1.[Cl-]`?
**A.** Activity (Plasmodium berghei [1]): 85.3%; Mean survival days (Mus musculus [2]): 10 days; Mean survival days (Mus musculus [4]): 13 days; Activity (Plasmodium berghei [5]): 58.7%; Activity (Mus musculus [6]): 40%; Activity (Plasmodium berghei [7]): 100%; Mean survival days (Mus musculus [8]): 7.8 days; Mean survival days (Mus musculus [9]): >17 days; Activity (Plasmodium berghei [10]): 99.9%

**Q.** Which results are given for `CN(C)c1ccc2nc3ccc(=[N+](C)C)cc-3oc2c1.[O-][Cl+3]([O-])([O-])[O-]`?
**A.** Activity (Plasmodium berghei [1]): 45.9%; Mean survival days (Mus musculus [2]): 6.7 days

**Q.** For `CCN(CC)c1ccc2nc3ccc(=[N+](C)C)cc-3oc2c1.[O-][Cl+3]([O-])([O-])[O-]`, which Activity (Plasmodium berghei [1]) is on record?
**A.** 77%

**Q.** And the Mean survival days (Mus musculus [2])?
**A.** 9.4 days

**Q.** For `CN(C)c1cc(O)c2nc3ccc(=[N+](C)C)cc-3oc2c1.[Cl-]`, which Activity (Plasmodium berghei [1]) is on record?
**A.** 4.2%

**Q.** What about the Mean survival days (Mus musculus [2]) of the same compound?
**A.** 5.3 days

**Q.** What does the source list for `CCN(CC)c1ccc2nc3ccc(N(CC)CC)cc3[o+]c2c1.[Cl-]`?
**A.** EC50 (Plasmodium falciparum): 2.8 nM; EC50 (Plasmodium falciparum; [32]): 4.7 nM; Activity (Plasmodium berghei [1]; 5 mg/kg): 80.6% and 46.3%; Ratio [3]: 830 and 2400; Mean survival days (Mus musculus [4]): >11 days; Activity (Plasmodium berghei [5]): 30.5%; Activity (Plasmodium berghei [7]): 95.8%; Mean survival days (Mus musculus [9]): >14 days; Activity (Plasmodium berghei [11]): 100%; AUC (Rattus norvegicus [12]): 717 ng·h/mL; AUC (Rattus norvegicus [13]): 690 ng·h/mL; half-life [14]: 5.8 min; half-life [15]: 59.2 min; bioavailability [16]: 96.3%; Mean survival days (Mus musculus [17]): 7.6 days; Mean survival days (Mus musculus [18]): 14 days; Mean survival days (Mus musculus [19]): >24 days; Mean survival days (Mus musculus [20]): >13 days; Mean survival days (Mus musculus [21]): 14 days; Mean survival days (Mus musculus [22]): 13 days; Mean survival days (Mus musculus [23]): >28 days; Activity (Plasmodium berghei [24]): 100%; Activity (Plasmodium berghei [25]): 82.3%; Activity (Plasmodium berghei [26]): 98.6%; Activity (Plasmodium berghei [27]): 100%; Activity (Plasmodium berghei [28]): 100%; Activity (Plasmodium berghei [10]): 80.4%; Activity (Plasmodium berghei [29]): 100%

**Q.** Which EC50 (Plasmodium falciparum; [32]) does the source give for `CCCCN(CCCC)c1ccc2nc3ccc(=[N+](CC)CC)cc-3oc2c1.[Cl-]` here?
**A.** 2.4 nM

**Q.** And the Activity (Plasmodium berghei [1])?
**A.** 83.1%

**Q.** And the Ratio [3]?
**A.** 350

**Q.** What about the Mean survival days (Mus musculus [2]) of the same compound?
**A.** 16 days

**Q.** For `CCCCN(CCCC)c1ccc2nc3ccc(=[N+](C)C)cc-3oc2c1.[O-][Cl+3]([O-])([O-])[O-]`, which Activity (Plasmodium berghei [1]) is on record?
**A.** 90.3%

**Q.** And the Mean survival days (Mus musculus [2])?
**A.** 11.4 days

**Q.** With `CN1CCN(c2cc(OC(=O)C(C)(C)C)c3nc4ccc(=[N+](C)C)cc-4oc3c2)CC1.[Cl-]` as the compound, how does the EC50 (Plasmodium falciparum; [32]) read?
**A.** 270 nM

**Q.** What about the Activity (Plasmodium berghei [1]) of the same compound?
**A.** 19.9%

**Q.** What about the Ratio [3] of the same compound?
**A.** 160

**Q.** And the Mean survival days (Mus musculus [2])?
**A.** 5.4 days

**Q.** Which results are given for `CN1CCN(c2cc(O)c3nc4ccc(=[N+](C)C)cc-4oc3c2)CC1.[Cl-]`?
**A.** EC50 (Plasmodium falciparum; [32]): 200 nM; Activity (Plasmodium berghei [1]): 17.4%; Ratio [3]: 440; Mean survival days (Mus musculus [2]): 5.3 days

**Q.** What does the source list for `C[N+](C)=c1ccc2nc3ccc(N4CCNCC4)cc3oc-2c1.[Cl-]`?
**A.** EC50 (Plasmodium falciparum; [32]): 28 nM; Activity (Plasmodium berghei [1]): 54.8%; Ratio [3]: 2300; Mean survival days (Mus musculus [2]): 6 days; Mean survival days (Mus musculus [4]): 7.4 days; Activity (Plasmodium berghei [7]): 98.1%; Mean survival days (Mus musculus [9]): 17.6 days; Activity (Plasmodium berghei [30]): 100%; Mean survival days (Mus musculus [31]): 16.4 days; Mean survival days (Mus musculus [23]): 17 days; Activity (Plasmodium berghei [28]): 100%; Activity (Plasmodium berghei [10]): 78.5%

**Q.** Which EC50 (Plasmodium falciparum; [32]) does the source give for `CCN(CC)CCCC(C)Nc1ccnc2cc(Cl)ccc12` (centres undefined) [CHLOROQUINE] here?
**A.** 1500 nM

**Q.** What about the Ratio [3] of the same compound?
**A.** 32

**Q.** What about the Mean survival days (Mus musculus [4]) of the same compound?
**A.** 22.7 days

**Q.** What about the Activity (Plasmodium berghei [10]) of the same compound?
**A.** 90.6%
